Experimental data from ChEMBL document CHEMBL3865807, “Syntheses and photodynamic activity of some glucose-conjugated BODIPY dyes” (Eur J Med Chem, 2016).
The source made the active and inactive calls. No cut-off for these calls is given here.

Legend:
[1] = Drug uptake in human A549 cells assessed as mean fluorescence intensity at 2.5 uM after 2 hrs by flow cytometry (reference value: 5.4 +/- 1.5); format: ADME, cell-based; settings: a549, 2 h
A549 [2] = assay: Photocytotoxicity against human A549 cells assessed as decrease in cell viability at 500 to 5000 nM preincubated for 1 hr followed by 0.77 mW/cm2 white light irradiation measured after 24 hrs by MTT assay; format: functional, cell-based; settings: TDE = time-dependent effect
Outline: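 A549 cells (1×10^4/well), plated overnight, given compound for 1 h in serum-free medium, washed twice with PBS, irradiated 0.5, 1, 2 or 4 h at 0.77 mW/cm² (37 °C, 5% CO₂), then 24 h in regular medium; MTT 0.5 mg/mL for 6 h, formazan dissolved in 0.01 N HCl/10% SDS, A550.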

A549 [3] = assay: Induction of apoptosis in human A549 cells assessed as increase in caspase 3 activity at 2.5 uM preincubated for 1 hr followed by 0.77 mW/cm2 white light irradiation for 80 mins measured after 16 hrs by colorimetric method relative to control; format: functional
Outline: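 A549 cells (1×10^6) given compound 2.5 µM for 1 h, then light 80 min; caspase activities measured at 16 h in whole-cell extracts with kits, colorimetric for caspase-3 and fluorimetric for caspase-8; untreated photo-exposed cells as control; five replicates, mean ± SEM.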

A549 [4] = assay: Induction of apoptosis in human A549 cells assessed as pro-caspase 3 level at 2.5 uM preincubated for 1 hr followed by 0.77 mW/cm2 white light irradiation for 80 mins measured after 24 hrs by immunoblot analysis relative to control; format: functional
Outline: (§1)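 Whole-cell extracts from A549 cells (1×10^6) treated with 0 or 2.5 µM compound, photo-exposed 80 min, lysed in Tris pH 7.4/NaCl/EDTA/Triton with protease inhibitors; 30 µg protein on 12% SDS-PAGE, nitrocellulose, milk block, caspase-3 antibody overnight 4 °C, HRP secondary, chemiluminescence; band ratio to normal control (=1) after loading-control normalisation.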

A549 [5] = assay: Induction of apoptosis in human A549 cells assessed as decrease in pro-caspase 3 level at 2.5 uM preincubated for 1 hr followed by in 0.77 mW/cm2 white light irradiation for 80 mins by immunoblot analysis; format: functional, cell-based; settings: TDE = time-dependent effect; outline: as §1
[6] = Photocytotoxicity against human A549 cells assessed as decrease in cell viability preincubated for 1 hr followed by 0.77 mW/cm2 white light irradiation for 80 mins measured after 24 hrs by MTT assay; format: functional, cell-based; settings: A549, light or radiation study
Outline: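 IC50 from MTT: A549 cells (1×10^4/well) given graded compound concentrations 1 h in serum-free DMEM (vehicle ≤0.1% DMSO), washed, photo-exposed 80 min at 0.77 mW/cm², regular medium 24 h; MTT 0.5 mg/mL 6 h, A550; viability relative to vehicle control; four replicates, three experiments, mean ± SEM.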

[7] = Photocytotoxicity against human WI38 cells at 50 uM using 0.77 mW/cm2 white light irradiation by MTT assay; format: toxicity, cell-based; settings: wi-38, 50 µM
[8] = Drug uptake in cytoplasm of human A549 cells at 1 uM after 0.25 to 3 hrs by Hoechst 33342 staining based fluorescence microscopy; format: ADME, cell-based; settings: a549, 1 µM
Outline: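 A549 cells on coverslips loaded with dyes (1 µM) for 0.25, 0.5, 1, 2 or 3 h at 37 °C, washed, counterstained with Hoechst 33342 (10 µM), mounted in 70% glycerol; red dye and blue nuclear fluorescence imaged by fluorescence microscopy (40×) and overlaid.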

[9] = Cytotoxicity against human A549 cells assessed as decrease in cell viability up to 200 uM after 48 hrs under dark condition by MTT assay; format: toxicity, cell-based; settings: a549, 48 h
Outline: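 Dark toxicity: A549 cells treated as in the MTT protocol (1 h compound exposure, serum-free medium, washed) with no light, then assessed at 48 h by MTT (0.5 mg/mL, 6 h, formazan in HCl/SDS, A550).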

[10] = Cell cycle arrest in human A549 cells assessed as accumulation at subG1 phase at 2.5 uM preincubated for 1 hr followed by 0.77 mW/cm2 white light irradiation for 80 mins measured after 24 hrs by propidium iodide staining based flow cytometry (reference value: 8.2 +/- 1.1%); format: functional
[11] = Drug uptake in human L-132 cells assessed as mean fluorescence intensity at 2.5 uM after 8 hrs by flow cytometry (reference value: 4.6 +/- 1.2); format: ADME, cell-based; settings: l132, 8 h
A549 [12] = assay: Induction of morphological changes in human A549 cells assessed as irregular disruptions in optical diffraction halo preincubated for 1 hr followed by 0.77 mW/cm2 white light irradiation for 80 mins measured after 24 hrs by phase contrast microscopy; format: functional, cell-based
Outline: (§2)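 A549 cells (1×10^5/well) on coverslips given vehicle (0.1% DMSO) or compound (0.625, 1.25, 2.5 µM) for 1 h, then irradiated 80 min (0.77 mW/cm²); kept 24 h in regular medium and examined unstained by phase-contrast microscopy (40× objective); representative fields imaged; experiments done three times.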

[13] = Toxicity in human A549 cells assessed as alteration in cell morphology at 100 nM measured up to 4 hrs in dark by confocal microscopy; format: cell-based; settings: a549, 4 h, 0.1 µM
[14] = Drug uptake in human L-132 cells assessed as mean fluorescence intensity at 2.5 uM after 2 hrs by flow cytometry (reference value: 4.6 +/- 1.2); format: ADME, cell-based; settings: l132, 2 h
A549 [15] = assay: Induction of apoptosis in human A549 cells assessed as pro-caspase 3 level at 2.5 uM preincubated for 1 hr followed by 0.77 mW/cm2 white light irradiation for 80 mins measured after 8 hrs by immunoblot analysis relative to control; format: functional; outline: as §1
[16] = Photocytotoxicity against human L-132 cells at 50 uM using 0.77 mW/cm2 white light irradiation by MTT assay; format: toxicity, cell-based; settings: l132, 50 µM
A549 [17] = assay: Induction of apoptosis in human A549 cells assessed as increase in caspase 9 activity at 2.5 uM preincubated for 1 hr followed by 0.77 mW/cm2 white light irradiation for 80 mins measured after 16 hrs in presence of caspase-9 inhibitor Z-LEHD-FMK by immunoblot analysis; format: functional, cell-based
A549 [18] = assay: Induction of morphological changes in human A549 cells assessed as cells with blebbing membranes up to 2.5 uM preincubated for 1 hr followed by 0.77 mW/cm2 white light irradiation for 80 mins measured after 24 hrs by phase contrast microscopy; format: functional, cell-based; outline: as §2
[19] = Drug uptake in human A549 cells assessed as mean fluorescence intensity at 2.5 uM after 8 hrs by flow cytometry (reference value: 5.4 +/- 1.5); format: ADME, cell-based; settings: a549, 8 h
[20] = Drug uptake in human L-132 cells assessed as mean fluorescence intensity at 2.5 uM after 4 hrs by flow cytometry (reference value: 4.6 +/- 1.2); format: ADME, cell-based; settings: l132, 4 h
[21] = Drug uptake in human A549 cells assessed as mean fluorescence intensity at 2.5 uM after 24 hrs by flow cytometry (reference value: 5.4 +/- 1.5); format: ADME, cell-based; settings: a549, 24 h
A549 [22] = assay: Induction of apoptosis in human A549 cells assessed as pro-caspase 3 level at 2.5 uM preincubated for 1 hr followed by 0.77 mW/cm2 white light irradiation for 80 mins measured after 16 hrs by immunoblot analysis relative to control; format: functional; outline: as §1

CCC1=C(C)C2=C(C)c3c(C)c(CC)c(C)n3[B-](F)(F)[N+]2=C1/C=C/c1ccc(O[C@H]2O[C@H](CO)[C@@H](O)[C@H](O)[C@H]2O)cc1
Flu intensity [1]: 95.3 to 98.5
Activity (A549 [2]): Tde
fold change (FC) (A549 [3]): 2.9
fold change (FC) (A549 [4]): 0.2
Activity (A549 [5]): Tde
IC50 [6]: 2.7 µM
Activity [7]: 5 to 7%
Drug uptake [8]: Active
Activity [9]: Non-Toxic
Activity [10]: 68.8%
Flu intensity [11]: 49.5
Activity (A549 [12]): Dose-dependent effect
Activity [13]: Non-Toxic
Flu intensity [14]: 63.5
fold change (FC) (A549 [15]): 0.8
Activity [16]: 5 to 7%
Activity (A549 [17]): Active
Activity (A549 [18]): Active
Flu intensity [19]: 49.4 to 58.4
Flu intensity [20]: 56.8
Flu intensity [21]: 46.7
fold change (FC) (A549 [22]): 0.6
